The list is not random: actives were taken first. Their share in the collection is about 2.9%.
UBC13 polyUb = UBC13 polyubiquitin chain formation inhibitors, primary screen, biochemical, TR-FRET, uHTS. AID 485273, 2010. inhibition, % at 20 µM. 0.47% of 330,000 active. Ubiquitin-conjugating enzyme E2 N (Homo sapiens), P61088; in the data active means inhibition above about 45%, passing the limit was not always enough; inconclusive means no clear call, values can overlap the other calls
MEKK2 mut-MEK5 = MEK5 binding signal on mutant MEKK2 PB1, primary screen, biochemical, multiplex bead flow cytometry, Alexa488-MEK5; Alexa488-MEK5 binding to MEKK2 mutant; percent response, % at 10 µM; 0.35% of 290,000 active; in the data active means percent response above about 24%, passing the limit was not always enough
Apaf-1 inh = inhibitors of human Apaf-1 apoptosome, primary screen, biochemical, DEVD-Rh110 fluorescence, uHTS | AID 489030, 2010 | 0.71% of 330,000 active | reconstituted apoptosome caspase-3 activity | inhibition, % at 20 µM | Apoptotic protease-activating factor 1 (Homo sapiens), O14727; active means inhibition of at least 40% at 20 µM
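detection = Rh110 fluorescence intensity | test system = biochemical Apaf-1 apoptosome reconstitution | also added = cytochrome c and DEVD-Rh110 substrate | schedule = 30 min plus 50 min, RT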
MEKK3 PB1 HTS = modulators of MEKK3-MEK5 PB1 binding, primary screen, biochemical, wildtype MEKK3, multiplex bead flow cytometry, Alexa488-MEK5. Mitogen-activated protein kinase kinase kinase 3 (Homo sapiens), Q99759. bead-based flow cytometry, Alexa488-MEK5 binding to MEKK3; actives lie on both sides; 0 = blocked by unlabeled MEK5, 100 = vehicle. binding response (% of control), % at 10 µM. 1.4% of 290,000 active. AID 1529, 2009;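 active means binding response more than 3 SD above or below the average of its plate-row segment, actives on both sides; inconclusive means wells at one plate position flagged as instrument error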;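 further: Alexa488 bead fluorescence after subtracting the streptavidin-only scavenger bead signal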
Target sequence (Q99759 whole entry, looked up): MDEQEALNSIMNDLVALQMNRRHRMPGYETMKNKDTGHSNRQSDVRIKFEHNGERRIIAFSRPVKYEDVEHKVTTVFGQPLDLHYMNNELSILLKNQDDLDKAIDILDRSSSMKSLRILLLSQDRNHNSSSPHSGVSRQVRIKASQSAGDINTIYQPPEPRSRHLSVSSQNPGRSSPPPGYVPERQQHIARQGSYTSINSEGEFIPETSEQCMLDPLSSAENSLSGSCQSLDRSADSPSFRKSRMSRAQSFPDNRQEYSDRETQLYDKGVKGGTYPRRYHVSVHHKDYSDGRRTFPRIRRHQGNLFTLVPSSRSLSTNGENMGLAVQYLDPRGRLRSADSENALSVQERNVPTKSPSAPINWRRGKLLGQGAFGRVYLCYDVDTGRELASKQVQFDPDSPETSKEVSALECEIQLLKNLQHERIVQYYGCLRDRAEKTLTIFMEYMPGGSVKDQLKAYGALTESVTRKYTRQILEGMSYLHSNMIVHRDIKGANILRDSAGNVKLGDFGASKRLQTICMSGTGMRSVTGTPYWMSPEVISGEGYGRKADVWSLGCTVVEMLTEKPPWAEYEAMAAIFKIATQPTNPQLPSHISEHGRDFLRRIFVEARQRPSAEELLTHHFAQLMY
MEKK2wt PB1 HTS = modulators of MEK5 binding to wildtype MEKK2, primary screen, biochemical, multiplex bead flow cytometry, Alexa488-MEK5; 1.1% of 290,000 active; binding response (% of control), % at 10 µM; Alexa488-MEK5 binding to MEKK2 WT; actives lie on both sides; in the data active means binding response below about 67% or above about 130%; inconclusive means no clear call, values can overlap the other calls; inactive means in between
Casp3 UBC13 ctr = CASP3 inhibitor validation, counterassay for project on UBE2N polyubiquitination blockers, biochemical, one dose; shares compounds with UBC13 polyUb; Recombinant caspase-3, Caspase-Glo 3/7 luminescence, 60 min; inhibition, % at 20 µM; 4% of 1,400 active; AID 488856, 2010;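 active means mean inhibition across replicates above about 26%, limit read from the data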
UBC13 conf = UBC13 polyubiquitination inhibitors, single-point retest, confirmation, biochemical, TR-FRET, single concentration; AID 488859, 2010; 68% of 1,400 active; inhibition, % at 10 µM; shares compounds with UBC13 polyUb; in the data active means inhibition above about 45%; inconclusive means no clear call, values can overlap the other calls
Of the large screens only hits and unclear results are named; the others gave an inactive call (follow-up assays come after a bar, where shown).

COc1ccc2nc(C)cc(Nc3ccccc3O)c2c1	none
CC(C)(C)c1cc(-c2nc(N)nc(N)n2)c(O)c(C(C)(C)C)c1	UBC13 polyUb 51.2 (no result: MEKK2 mut-MEK5, MEKK3 PB1 HTS, MEKK2wt PB1 HTS) | Casp3 UBC13 ctr inactive | UBC13 conf inactive
O=C(CSc1nnc(C2CC2)n1Cc1ccccc1)N1CCNC1=O	none (no result: MEKK2 mut-MEK5, MEKK3 PB1 HTS, MEKK2wt PB1 HTS)
O=C(NCc1ccc(Cl)cc1)C1CCC(CNS(=O)(=O)c2ccccc2)CC1 (centres undefined)	none
CCN1CCN(c2cc(C)c3cc(NC(=O)c4cnccn4)ccc3n2)CC1	none
COc1ccc(NCc2cc3ccccc3[nH]c2=O)cc1	none
COc1ccc(C(=O)COC(=O)c2cc(=O)[nH]c3ccccc23)c(OC)c1	none (no result: MEKK2 mut-MEK5, MEKK3 PB1 HTS, MEKK2wt PB1 HTS)
Cn1cc(S(=O)(=O)N2CCN(c3ccccc3)CC2)c(=O)n(C)c1=O	none
Cc1cc(NC(=O)Cn2c(=O)n(CCCCC(=O)NC3CCN(Cc4ccccc4)CC3)c(=O)c3ccccc32)n[nH]1	UBC13 polyUb 52 | Casp3 UBC13 ctr inactive | UBC13 conf 48
C#CCOCCOCCOCCNc1nc(N2CCN(C(=O)[C@H](CCCCN)n3cc([C@@H](N)CO)nn3)CC2)nc(N2CCN(C(=O)[C@H](CCCCN)n3cc([C@@H](N)CC(C)C)nn3)CC2)n1	UBC13 polyUb 73.4 (no result: MEKK2 mut-MEK5, MEKK3 PB1 HTS, MEKK2wt PB1 HTS) | Casp3 UBC13 ctr inactive | UBC13 conf 66.2
CN1CCN(CCCNC(=O)c2cn(C3CCCCC3)c(=O)c3c2c2ccccc2n3C)CC1	UBC13 polyUb 64.4 | Casp3 UBC13 ctr inactive | UBC13 conf 63.5
CN1CCCN(C(=O)CC(c2ccccc2)c2ccccc2)CC1	none
Cc1nc(N)sc1C(=O)N/N=C/c1cccnc1	UBC13 polyUb 92.2 | Casp3 UBC13 ctr inactive | UBC13 conf 107.8
Cc1cc(C)c(NN=c2c(=O)c3ccccc3c2=O)c(C)c1	none (no result: MEKK2 mut-MEK5, MEKK3 PB1 HTS, MEKK2wt PB1 HTS)
Cc1ccccc1CNC(=O)CCCC(=O)n1nc(C)c2ccccc21	UBC13 polyUb 46 | Casp3 UBC13 ctr inactive | UBC13 conf 63
O=C(CSc1ccccc1C(=O)NCCCN1CCCC1=O)NCc1ccco1	UBC13 polyUb 50 | Casp3 UBC13 ctr inactive | UBC13 conf inactive
CCN(CC)CCOc1ccc(/C(=C(\Cl)c2ccccc2)c2ccccc2)cc1	UBC13 polyUb 74, Apaf-1 inh 66 (no result: MEKK2 mut-MEK5, MEKK3 PB1 HTS, MEKK2wt PB1 HTS) | Casp3 UBC13 ctr inactive | UBC13 conf 81
Clc1ccccc1N1CCN(Cc2c[nH]c3ccccc23)CC1	none (no result: MEKK2 mut-MEK5, MEKK3 PB1 HTS, MEKK2wt PB1 HTS)
O=c1c2c3c(sc2nc2n1CCCCC2)CCC3	none
C=CCN1C=C2C(=O)C(C)(OC(=O)C3CCCC3)C(=O)C(c3ccccc3)=C2C=C1CCCC(=O)OC (centres undefined)	none
CCOC(=O)CSC1=N/C(=C\c2cccnc2)C(=O)N1c1ccc(OC)cc1	none
C#CCOCCOCCOCCNc1nc(N2CCN(C(=O)C([C@@H](C)O)n3cc([C@@H](N)CCCCN)nn3)CC2)nc(N2CCN(C(=O)C([C@@H](C)O)n3cc([C@@H](N)CCCCN)nn3)CC2)n1 (some centres undefined)	UBC13 polyUb 80.3 (no result: MEKK2 mut-MEK5, MEKK3 PB1 HTS, MEKK2wt PB1 HTS) | Casp3 UBC13 ctr inactive | UBC13 conf 60.7
Cc1nc(N)sc1C(=O)OCC(C)C	UBC13 polyUb 55.9 | Casp3 UBC13 ctr inactive | UBC13 conf inactive
CCOc1ccc(NC(=O)NNC(=O)c2ccc3ccccc3c2O)cc1	UBC13 polyUb 49 | Casp3 UBC13 ctr inactive | UBC13 conf inactive
O=C(O)c1cccc(Nc2nc(-c3ccc([N+](=O)[O-])cc3)nc3ccccc23)c1	none
CCC(=O)N(c1nnc(SCC(=O)NN2C(=O)NC3(CCCCC3)C2=O)s1)C1CC1	none (no result: MEKK2 mut-MEK5, MEKK3 PB1 HTS, MEKK2wt PB1 HTS)
COCCNC(=S)N=Nc1c(O)[nH]c2ccc([N+](=O)[O-])cc12	UBC13 polyUb 89 | Casp3 UBC13 ctr inactive | UBC13 conf 96
CC1=NN(c2cccc(F)c2)C(=O)/C1=C/c1ccc(N(C)C)cc1	none
O=C(NNC(=S)NC(=O)c1ccccc1[N+](=O)[O-])c1ccccc1Cl	UBC13 polyUb 48 | Casp3 UBC13 ctr inactive | UBC13 conf inactive
O=C(c1cccc(S(=O)(=O)N2CCCC2)c1)N1CCCC(C(F)(F)F)C1 (centres undefined)	UBC13 polyUb 73 (no result: MEKK2 mut-MEK5, MEKK3 PB1 HTS, MEKK2wt PB1 HTS) | Casp3 UBC13 ctr inactive | UBC13 conf 109
Cc1ccc(-n2nc(C)c3c(C(=O)OCC(=O)N(C)C4CCS(=O)(=O)C4)cc(-c4ccccc4)nc32)cc1 (centres undefined)	none
O=C(NCCCN1CCN(c2ccc(F)cc2)CC1)C1CCCN(c2ncnc3c2nc2n3CCCCC2)C1 (centres undefined)	UBC13 polyUb 82.9 | Casp3 UBC13 ctr inactive | UBC13 conf 106.7
CCn1c(=O)ccc2cc([N+](=O)[O-])ccc21	none
O=C(NNC(=O)C1CCN(S(=O)(=O)c2ccc(Cl)cc2)CC1)c1ccc(S(=O)(=O)N2CCCCC2)cc1	UBC13 polyUb 56.5 | Casp3 UBC13 ctr inactive | UBC13 conf 52.1
CCCNC(=O)N1CCN(Cc2ccco2)CC1	none
O=C(CN(C(=O)CCC(=O)Nc1nccs1)c1cccc(F)c1)NCCc1ccccc1	none
Cc1cc(C(=O)Nc2ccc(N3CCOCC3)c3nonc23)ccc1[N+](=O)[O-]	none
CCOC(=O)CCCSc1nnc(CCCCCN2C(=O)c3cccc4cccc(c34)C2=O)o1	UBC13 polyUb 52.7 | Casp3 UBC13 ctr inactive | UBC13 conf inactive
COCc1ccc(C(=O)N2CCCC(C(=O)c3ccc(SC)cc3)C2)s1 (centres undefined)	none
O=C(Nc1ccccc1C(F)(F)F)N1CCN(c2ccccn2)CC1	none
CC(=O)NC(C)c1cc(Cl)c2ccccc2c1O (centres undefined)	UBC13 polyUb 62.9 (no result: MEKK2 mut-MEK5, MEKK3 PB1 HTS, MEKK2wt PB1 HTS) | Casp3 UBC13 ctr inactive | UBC13 conf 47.2
COc1ccccc1NC(=O)c1cc(S(=O)(=O)N2CCCCCC2)ccc1F	UBC13 polyUb 68 | Casp3 UBC13 ctr inactive | UBC13 conf 90
CCN(CC)c1ccc2cc(-c3nc4ccccc4n3C)c(=O)oc2c1	none (no result: UBC13 polyUb, Apaf-1 inh)
NC(=O)NC(CC(=O)NCc1ccc2c(c1)OCO2)c1ccccc1Cl (centres undefined)	none
COc1ccccc1C(=O)N/C(=C\c1ccc(Br)cc1)C(=O)NCCCO	none
